Test results as given in ChEMBL document CHEMBL4229460, “Design and biological evaluation of novel hybrids of 1, 5-diarylpyrazole and Chrysin for selective COX-2 inhibition” (Bioorg Med Chem, 2018).

How the values were obtained:
[1] = test system: A549; test: Antiproliferative activity against human A549 cells after 48 hrs by MTT assay; type: functional, cell-based; settings: A549, 48 h
Procedure, shortened: (§1)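 Cells kept in DMEM with 10% FBS, penicillin/streptomycin, 37 °C, 5% CO₂. Seeded at 5 × 10⁴ cells/well and allowed to adhere 12 h. Exposed to 0, 0.1, 1, 10 and 100 μM (final) for 48 h. Viability read by MTT reduction at OD 570 nm with 630 nm reference. IC50 reported as mean ± SD of three independent experiments.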

[2] = test system: HEK-293T; test: Cytotoxicity against human 293T cells after 48 hrs by MTT assay; type: cell-based
[3] = test system: MCF7; test: Antiproliferative activity against human MCF7 cells after 48 hrs by MTT assay; type: functional, cell-based; settings: MCF7, 48 h
[4] = test system: B16-F10; test: Antiproliferative activity against mouse B16F10 cells after 48 hrs by MTT assay; type: functional, cell-based; settings: B16-F10, 48 h; procedure, shortened: as §1
[5] = biological target: Prostaglandin G/H synthase 1 (Homo sapiens, UniProt P23219); test: Inhibition of COX1 (unknown origin) using arachidonic acid as substrate pretreated for 10 mins followed by substrate addition and measured after 2 mins by ELISA; type: ADME
Prostaglandin G/H synthase 1, sequence (P23219 whole entry): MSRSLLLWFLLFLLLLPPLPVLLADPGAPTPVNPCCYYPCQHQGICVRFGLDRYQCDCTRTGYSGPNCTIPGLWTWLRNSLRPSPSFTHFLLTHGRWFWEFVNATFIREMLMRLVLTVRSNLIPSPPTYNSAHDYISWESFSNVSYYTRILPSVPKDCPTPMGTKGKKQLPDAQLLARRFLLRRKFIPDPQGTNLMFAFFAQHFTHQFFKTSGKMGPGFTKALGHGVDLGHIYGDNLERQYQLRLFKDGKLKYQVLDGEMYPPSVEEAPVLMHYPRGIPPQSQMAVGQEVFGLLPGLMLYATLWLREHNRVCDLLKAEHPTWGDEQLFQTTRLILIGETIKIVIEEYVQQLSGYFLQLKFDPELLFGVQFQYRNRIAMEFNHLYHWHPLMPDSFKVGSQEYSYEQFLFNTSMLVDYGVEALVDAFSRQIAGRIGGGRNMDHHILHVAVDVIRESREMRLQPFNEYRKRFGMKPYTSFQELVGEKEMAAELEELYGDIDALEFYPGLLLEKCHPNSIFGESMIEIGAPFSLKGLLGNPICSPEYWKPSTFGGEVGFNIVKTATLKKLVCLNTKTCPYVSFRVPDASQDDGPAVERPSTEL

[6] = biological target: T1, Prostaglandin G/H synthase 2 (Homo sapiens, UniProt P35354); test: Inhibition of COX2 (unknown origin) using arachidonic acid as substrate pretreated for 10 mins followed by substrate addition and measured after 2 mins by ELISA
T1 sequence (P35354 whole entry): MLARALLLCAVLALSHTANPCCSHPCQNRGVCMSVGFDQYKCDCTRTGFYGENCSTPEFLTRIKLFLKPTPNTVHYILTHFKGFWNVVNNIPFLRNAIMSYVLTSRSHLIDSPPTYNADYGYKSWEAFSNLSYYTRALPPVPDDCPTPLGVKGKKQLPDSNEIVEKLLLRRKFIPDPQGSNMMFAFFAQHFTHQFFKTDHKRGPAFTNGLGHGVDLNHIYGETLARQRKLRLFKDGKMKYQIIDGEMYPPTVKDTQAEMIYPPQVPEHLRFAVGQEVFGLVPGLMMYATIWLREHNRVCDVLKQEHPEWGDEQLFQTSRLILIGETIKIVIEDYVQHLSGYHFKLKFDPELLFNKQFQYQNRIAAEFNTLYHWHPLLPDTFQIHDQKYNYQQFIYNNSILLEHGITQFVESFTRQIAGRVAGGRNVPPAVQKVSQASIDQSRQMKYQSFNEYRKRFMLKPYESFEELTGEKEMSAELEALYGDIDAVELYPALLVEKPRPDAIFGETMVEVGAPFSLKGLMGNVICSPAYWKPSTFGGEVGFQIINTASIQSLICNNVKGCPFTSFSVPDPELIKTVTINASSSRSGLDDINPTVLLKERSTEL

[7] = organism: Homo sapiens; test: Selectivity index, ratio of IC50 for COX1 (unknown origin) to ratio of IC50 for COX2 (unknown origin)
Procedure, shortened: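 Enzyme ELISA kit: COX-1 or COX-2 preincubated with compound at 0, 1, 10 or 100 μM for 10 min at 37 °C in 0.1 M Tris-HCl pH 8.0, 5 mM EDTA, 2 mM phenol, 1 μM heme. Started with 100 μM arachidonic acid for 2 min at 37 °C, stopped with 1 M HCl. PGH₂ reduced by stannous chloride; PGF2α read by enzyme immunoassay at 450 nm. Index taken as the ratio of the COX IC50 values.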

[8] = test system: HeLa; test: Antiproliferative activity against human HeLa cells after 48 hrs by MTT assay; type: functional, cell-based

## Cc1ccc(-n2nc(COC(=O)COc3cc(O)c4c(=O)cc(-c5ccccc5)oc4c3)cc2-c2cccc(Cl)c2)cc1
[1]
  IC50: 8.17 µM
[2]
  IC50: 161 µM
[3]
  IC50: 22 µM
[4]
  IC50: 3.85 µM
[5]
  IC50: 49.6 µM
[6]
  IC50: 4.8 µM
[7]
  Ratio IC50: 10.3
[8]
  IC50: 25.5 µM

## O=C(COc1cc(O)c2c(=O)cc(-c3ccccc3)oc2c1)OCc1cc(-c2cccc(Cl)c2)n(-c2ccc(Cl)cc2)n1
[1]
  IC50: 4.34 µM
[2]
  IC50: 272 µM
[3]
  IC50: 3.94 µM
[4]
  IC50: 5.73 µM
[5]
  IC50: 36.8 µM
[6]
  IC50: 0.422 µM
[7]
  Ratio IC50: 87.3
[8]
  IC50: > 100 µM

## COc1ccc(-c2cc(COC(=O)COc3cc(O)c4c(=O)cc(-c5ccccc5)oc4c3)nn2-c2ccc(Cl)cc2)cc1
[1]
  IC50: 12.7 µM
[2]
  IC50: 290 µM
[3]
  IC50: > 100 µM
[4]
  IC50: 12.4 µM
[5]
  IC50: 46.4 µM
[6]
  IC50: 0.35 µM
[7]
  Ratio IC50: 132
[8]
  IC50: 5.65 µM

## Cc1cccc(-c2cc(COC(=O)COc3cc(O)c4c(=O)cc(-c5ccccc5)oc4c3)nn2-c2ccc(Cl)cc2)c1
[1]
  IC50: 32.1 µM
[2]
  IC50: 162 µM
[3]
  IC50: 23.4 µM
[4]
  IC50: 4.95 µM
[5]
  IC50: 27.6 µM
[6]
  IC50: 1.77 µM
[7]
  Ratio IC50: 15.6
[8]
  IC50: 4.06 µM

## O=C(COc1cc(O)c2c(=O)cc(-c3ccccc3)oc2c1)OCc1cc(-c2cccc(Cl)c2)n(-c2ccccc2)n1
[1]
  IC50: 4.71 µM
[2]
  IC50: 188 µM
[3]
  IC50: 32.9 µM
[4]
  IC50: 7.86 µM
[5]
  IC50: 44.8 µM
[6]
  IC50: 4.43 µM
[7]
  Ratio IC50: 10.1
[8]
  IC50: 1.75 µM

## O=C(COc1cc(O)c2c(=O)cc(-c3ccccc3)oc2c1)OCc1cc(-c2ccccc2)n(-c2ccccc2)n1
[1]
  IC50: 3.23 µM
[2]
  IC50: 173 µM
[3]
  IC50: 3.47 µM
[4]
  IC50: 1.57 µM
[5]
  IC50: 32.9 µM
[6]
  IC50: 2.2 µM
[7]
  Ratio IC50: 13.1
[8]
  IC50: 2.41 µM

## O=C(COc1cc(O)c2c(=O)cc(-c3ccccc3)oc2c1)OCc1cc(-c2ccc(Cl)cc2)n(-c2ccccc2)n1
[1]
  IC50: > 100 µM
[2]
  IC50: 227 µM
[3]
  IC50: 47 µM
[4]
  IC50: 15.6 µM
[5]
  IC50: > 50 µM
[6]
  IC50: 1.41 µM
[7]
  Ratio IC50: > 35
[8]
  IC50: 1.65 µM

## Cc1ccc(-c2cc(COC(=O)COc3cc(O)c4c(=O)cc(-c5ccccc5)oc4c3)nn2-c2ccc(C)cc2)cc1
[1]
  IC50: 2.87 µM
[2]
  IC50: 197 µM
[3]
  IC50: 3.23 µM
[4]
  IC50: 3.51 µM
[5]
  IC50: 41.2 µM
[6]
  IC50: 0.42 µM
[7]
  Ratio IC50: 96
[8]
  IC50: 2.87 µM

## O=C(COc1cc(O)c2c(=O)cc(-c3ccccc3)oc2c1)OCc1cc(-c2ccc(Cl)c(Cl)c2)n(-c2ccc(Cl)cc2)n1
[1]
  IC50: 3.62 µM
[2]
  IC50: 268 µM
[3]
  IC50: 12.1 µM
[4]
  IC50: 6.08 µM
[5]
  IC50: 33.1 µM
[6]
  IC50: 8.58 µM
[7]
  Ratio IC50: 3.86
[8]
  IC50: 4.72 µM

## O=C(COc1cc(O)c2c(=O)cc(-c3ccccc3)oc2c1)OCc1cc(-c2cccc(C(F)(F)F)c2)n(-c2ccccc2)n1
[1]
  IC50: 6.68 µM
[2]
  IC50: 271 µM
[3]
  IC50: 8.01 µM
[4]
  IC50: 6.53 µM
[5]
  IC50: 41.1 µM
[6]
  IC50: 4.79 µM
[7]
  Ratio IC50: 8.58
[8]
  IC50: 4.33 µM

## O=C(COc1cc(O)c2c(=O)cc(-c3ccccc3)oc2c1)OCc1cc(-c2ccc(Br)cc2)n(-c2ccccc2)n1
[1]
  IC50: 3.58 µM
[2]
  IC50: 316 µM
[3]
  IC50: 8.48 µM
[4]
  IC50: > 100 µM
[5]
  IC50: 43.2 µM
[6]
  IC50: 2.12 µM
[7]
  Ratio IC50: 20.4
[8]
  IC50: 6.67 µM

## O=C(COc1cc(O)c2c(=O)cc(-c3ccccc3)oc2c1)OCc1cc(-c2ccc([N+](=O)[O-])cc2)n(-c2ccccc2)n1
[1]
  IC50: 17 µM
[2]
  IC50: 192 µM
[3]
  IC50: 22.2 µM
[4]
  IC50: 15.6 µM
[5]
  IC50: 42 µM
[6]
  IC50: 1.66 µM
[7]
  Ratio IC50: 25.3
[8]
  IC50: 2.04 µM

## Cc1ccc(-n2nc(COC(=O)COc3cc(O)c4c(=O)cc(-c5ccccc5)oc4c3)cc2-c2ccc([N+](=O)[O-])cc2)cc1
[1]
  IC50: 5.88 µM
[2]
  IC50: 216 µM
[3]
  IC50: 15.8 µM
[4]
  IC50: 2.71 µM
[5]
  IC50: 44.8 µM
[6]
  IC50: 1.39 µM
[7]
  Ratio IC50: 32.1
[8]
  IC50: 18.4 µM

## Cc1ccc(-n2nc(COC(=O)COc3cc(O)c4c(=O)cc(-c5ccccc5)oc4c3)cc2-c2ccc(Br)cc2)cc1
[1]
  IC50: 22.7 µM
[2]
  IC50: 278 µM
[3]
  IC50: 2.96 µM
[4]
  IC50: 32.1 µM
[5]
  IC50: 39.5 µM
[6]
  IC50: 1.08 µM
[7]
  Ratio IC50: 36.5
[8]
  IC50: 24.7 µM

## Cc1ccc(-c2cc(COC(=O)COc3cc(O)c4c(=O)cc(-c5ccccc5)oc4c3)nn2-c2ccc(Cl)cc2)cc1
[1]
  IC50: 4.69 µM
[2]
  IC50: 222 µM
[3]
  IC50: 7.86 µM
[4]
  IC50: 17.6 µM
[5]
  IC50: 40.9 µM
[6]
  IC50: 1.44 µM
[7]
  Ratio IC50: 28.4
[8]
  IC50: 12.4 µM

## Cc1ccc(-n2nc(COC(=O)COc3cc(O)c4c(=O)cc(-c5ccccc5)oc4c3)cc2-c2ccc(Cl)cc2)cc1
[1]
  IC50: 3.68 µM
[2]
  IC50: 299 µM
[3]
  IC50: > 100 µM
[4]
  IC50: 20.8 µM
[5]
  IC50: > 50 µM
[6]
  IC50: 2.12 µM
[7]
  Ratio IC50: > 23
[8]
  IC50: 2.67 µM

## O=C(COc1cc(O)c2c(=O)cc(-c3ccccc3)oc2c1)OCc1cc(-c2cccc(F)c2)n(-c2ccccc2)n1
[1]
  IC50: 40.2 µM
[2]
  IC50: 197 µM
[3]
  IC50: 9.02 µM
[4]
  IC50: 10.8 µM
[5]
  IC50: 43.2 µM
[6]
  IC50: 3.53 µM
[7]
  Ratio IC50: 12.2
[8]
  IC50: 2.81 µM

## Cc1ccc(-c2cc(COC(=O)COc3cc(O)c4c(=O)cc(-c5ccccc5)oc4c3)nn2-c2ccccc2)cc1
[1]
  IC50: 4.49 µM
[2]
  IC50: 315 µM
[3]
  IC50: 5.43 µM
[4]
  IC50: 2.59 µM
[5]
  IC50: 45 µM
[6]
  IC50: 0.93 µM
[7]
  Ratio IC50: 48.4
[8]
  IC50: 4.78 µM

## O=c1cc(-c2ccccc2)oc2cc(O)cc(O)c12 [CHRYSIN]
[1]
  IC50: 47.8 µM
[2]
  IC50: 319 µM
[3]
  IC50: 25.7 µM
[4]
  IC50: 17.4 µM
[8]
  IC50: 25.1 µM

## Cc1ccc(-c2cc(C(F)(F)F)nn2-c2ccc(S(N)(=O)=O)cc2)cc1 [CELECOXIB]
[1]
  IC50: 16.1 µM
[2]
  IC50: 225 µM
[3]
  IC50: 26.8 µM
[4]
  IC50: 19.2 µM
[8]
  IC50: 15.7 µM
